According to ChEMBL document CHEMBL4251614, “Development of inhibitors of receptor protein tyrosine phosphatase β/ζ (PTPRZ1) as candidates for CNS disorders” (Eur J Med Chem, 2018):
pIC50: −log10 of the molar value. Calls of active or inactive are those of the source.

Key:
[1] = biological target: T1, Receptor-type tyrosine-protein phosphatase zeta (Homo sapiens, UniProt P23471); test: Inhibition of PTPRZ1 in human HeLa cells assessed as increase in EGF-induced tryrosine phosphorylation at 0.1 to 10 uM incubated for 10 mins after EGF stimulation for 10 mins by ELISA relative to control; assay type: cell-based
Outline: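 HeLa cells were grown in RPMI-1640 with 10% FBS and seeded at 2 × 10^4 cells/well in triplicate. After 24 h serum starvation, cells received 50 ng/mL EGF for 10 min, then compound at 0.1, 1.0 or 10.0 μM for 10 min, against 0.25% DMSO control. Total phosphotyrosine was measured by a tyrosine-phosphorylation ELISA kit. A rise of at least 10% was the selection criterion.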

[2] = biological target: T1, Receptor-type tyrosine-protein phosphatase zeta; test: Inhibition of human recombinant PTPRZ1 using pNPP as substrate at 1 uM by fluorescence spectrometric analysis relative to control
Outline: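 Screening used single-point testing at 1.0 μM against 0.1 μM human recombinant PTPRZ1 with p-NPP substrate. Phosphate release was detected with a phosphate sensor reagent by fluorescence (excitation 430 nm, emission 450 nm). The cutoff for activity was at least 10% inhibition of phosphatase activity.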

[3] = biological target: T1, Receptor-type tyrosine-protein phosphatase zeta; test: Inhibition of PTPRZ1 in human SH-SY5Y cells assessed as increase in Alk tryrosine 1278 phosphorylation at 1 to 10 uM after 20 mins by Western blot analysis relative to control; assay type: cell-based
Outline: (§1)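 Human SH-SY5Y cells were grown in EMEM/F12 (1:1) with 10% FBS at 37 °C, 5% CO2, then switched to serum-free medium. They were treated for 20 min with 1.0, 5.0 or 10.0 μM compound or DMSO vehicle. Lysates (20 μg protein) were western blotted for phospho-TrkA Y490 and phospho-ALK Y1278, reprobed for total TrkA/ALK, detected by ECL and quantified by densitometry. Data are mean ± S.E.M., ANOVA/Tukey.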

[4] = biological target: T1, Receptor-type tyrosine-protein phosphatase zeta; test: Inhibition of PTPRZ1 in human SH-SY5Y cells assessed as increase in TrkA tryrosine 490 phosphorylation at 1 to 10 uM after 20 mins by Western blot analysis relative to control; assay type: cell-based; outline: as §1
[5] = biological target: T1, Receptor-type tyrosine-protein phosphatase zeta; test: Inhibition of human recombinant PTPRZ1 using pNPP as substrate by fluorescence spectrometric analysis
Outline: (§2)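 Human recombinant enzyme (PTPRZ1 or PTP1B) was used at 0.1 μM with p-NPP substrate. Released phosphate was detected with a phosphate sensor reagent as a fluorescence increase (excitation 430 nm, emission 450 nm). IC50 was derived from compound concentrations of 0.001–100 μM.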

[6] = Drug level in mouse brain at 60 mg/kg after 1 hr by GC-MS analysis; assay type: ADME, organism-based; conditions: read-out: Drug uptake
Outline: (§3)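 Mice were dosed at 60 mg/kg by oral gavage and killed 1 h later. Brain and plasma were analyzed by GC-MS (EI at 70 eV, full scan m/z 50–600). Plasma (100 μL) was precipitated with three volumes of cold methanol, dried and reconstituted in heptane. The reference was a standard serially half-diluted in heptane from 5 μg/mL. Concentrations were a preliminary estimate.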

[7] = biological target: T2, Tyrosine-protein phosphatase non-receptor type 1 (Homo sapiens, UniProt P18031); test: Inhibition of human recombinant PTP1B using pNPP as substrate by fluorescence spectrometric analysis; conditions: for pIC50: read-out: IC50; outline: as §2
T2 sequence (P18031 whole entry): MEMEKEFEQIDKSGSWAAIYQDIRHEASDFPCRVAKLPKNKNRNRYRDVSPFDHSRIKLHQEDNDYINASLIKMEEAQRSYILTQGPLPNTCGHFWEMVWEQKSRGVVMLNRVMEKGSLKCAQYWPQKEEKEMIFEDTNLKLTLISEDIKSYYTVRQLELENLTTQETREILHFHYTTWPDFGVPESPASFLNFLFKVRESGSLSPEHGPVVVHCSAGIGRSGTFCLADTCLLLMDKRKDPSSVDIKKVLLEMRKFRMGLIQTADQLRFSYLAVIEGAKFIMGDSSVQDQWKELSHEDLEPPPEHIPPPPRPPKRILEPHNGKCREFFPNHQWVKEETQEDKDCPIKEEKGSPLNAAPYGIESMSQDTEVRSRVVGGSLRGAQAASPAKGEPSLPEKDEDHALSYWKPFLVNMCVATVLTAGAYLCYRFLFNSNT

PC-12 = test: Cytoprotective activity against amphetamine-induced toxicity in rat PC12 cells at 1 uM after 20 hrs by MTT assay; assay type: functional, cell-based
Outline: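 Rat PC12 cells were grown in RPMI-1640 with 10% FBS at 10^4 cells/well. They were incubated for 20 h with 1.0 mM amphetamine plus 1.0 μM compound. Viability was read by MTT: cells were washed, given medium with MTT (20 μL of a 5 mg/mL stock) for 4 h, solubilized in DMSO, and absorbance read at 570 nm. Data are mean ± S.E.M., compared by one-way ANOVA with Tukey's test.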

[8] = Drug level in mouse plasma at 60 mg/kg after 1 hr by GC-MS analysis; assay type: ADME, organism-based; outline: as §3
[9] = biological target: T1, Receptor-type tyrosine-protein phosphatase zeta; test: Inhibition of PTPRZ1 (unknown origin) using pNPP as substrate preincubated for 15 mins followed by substrate addition measured after 10 mins by spectrophotometric analysis

T1 sequence (P23471 whole entry): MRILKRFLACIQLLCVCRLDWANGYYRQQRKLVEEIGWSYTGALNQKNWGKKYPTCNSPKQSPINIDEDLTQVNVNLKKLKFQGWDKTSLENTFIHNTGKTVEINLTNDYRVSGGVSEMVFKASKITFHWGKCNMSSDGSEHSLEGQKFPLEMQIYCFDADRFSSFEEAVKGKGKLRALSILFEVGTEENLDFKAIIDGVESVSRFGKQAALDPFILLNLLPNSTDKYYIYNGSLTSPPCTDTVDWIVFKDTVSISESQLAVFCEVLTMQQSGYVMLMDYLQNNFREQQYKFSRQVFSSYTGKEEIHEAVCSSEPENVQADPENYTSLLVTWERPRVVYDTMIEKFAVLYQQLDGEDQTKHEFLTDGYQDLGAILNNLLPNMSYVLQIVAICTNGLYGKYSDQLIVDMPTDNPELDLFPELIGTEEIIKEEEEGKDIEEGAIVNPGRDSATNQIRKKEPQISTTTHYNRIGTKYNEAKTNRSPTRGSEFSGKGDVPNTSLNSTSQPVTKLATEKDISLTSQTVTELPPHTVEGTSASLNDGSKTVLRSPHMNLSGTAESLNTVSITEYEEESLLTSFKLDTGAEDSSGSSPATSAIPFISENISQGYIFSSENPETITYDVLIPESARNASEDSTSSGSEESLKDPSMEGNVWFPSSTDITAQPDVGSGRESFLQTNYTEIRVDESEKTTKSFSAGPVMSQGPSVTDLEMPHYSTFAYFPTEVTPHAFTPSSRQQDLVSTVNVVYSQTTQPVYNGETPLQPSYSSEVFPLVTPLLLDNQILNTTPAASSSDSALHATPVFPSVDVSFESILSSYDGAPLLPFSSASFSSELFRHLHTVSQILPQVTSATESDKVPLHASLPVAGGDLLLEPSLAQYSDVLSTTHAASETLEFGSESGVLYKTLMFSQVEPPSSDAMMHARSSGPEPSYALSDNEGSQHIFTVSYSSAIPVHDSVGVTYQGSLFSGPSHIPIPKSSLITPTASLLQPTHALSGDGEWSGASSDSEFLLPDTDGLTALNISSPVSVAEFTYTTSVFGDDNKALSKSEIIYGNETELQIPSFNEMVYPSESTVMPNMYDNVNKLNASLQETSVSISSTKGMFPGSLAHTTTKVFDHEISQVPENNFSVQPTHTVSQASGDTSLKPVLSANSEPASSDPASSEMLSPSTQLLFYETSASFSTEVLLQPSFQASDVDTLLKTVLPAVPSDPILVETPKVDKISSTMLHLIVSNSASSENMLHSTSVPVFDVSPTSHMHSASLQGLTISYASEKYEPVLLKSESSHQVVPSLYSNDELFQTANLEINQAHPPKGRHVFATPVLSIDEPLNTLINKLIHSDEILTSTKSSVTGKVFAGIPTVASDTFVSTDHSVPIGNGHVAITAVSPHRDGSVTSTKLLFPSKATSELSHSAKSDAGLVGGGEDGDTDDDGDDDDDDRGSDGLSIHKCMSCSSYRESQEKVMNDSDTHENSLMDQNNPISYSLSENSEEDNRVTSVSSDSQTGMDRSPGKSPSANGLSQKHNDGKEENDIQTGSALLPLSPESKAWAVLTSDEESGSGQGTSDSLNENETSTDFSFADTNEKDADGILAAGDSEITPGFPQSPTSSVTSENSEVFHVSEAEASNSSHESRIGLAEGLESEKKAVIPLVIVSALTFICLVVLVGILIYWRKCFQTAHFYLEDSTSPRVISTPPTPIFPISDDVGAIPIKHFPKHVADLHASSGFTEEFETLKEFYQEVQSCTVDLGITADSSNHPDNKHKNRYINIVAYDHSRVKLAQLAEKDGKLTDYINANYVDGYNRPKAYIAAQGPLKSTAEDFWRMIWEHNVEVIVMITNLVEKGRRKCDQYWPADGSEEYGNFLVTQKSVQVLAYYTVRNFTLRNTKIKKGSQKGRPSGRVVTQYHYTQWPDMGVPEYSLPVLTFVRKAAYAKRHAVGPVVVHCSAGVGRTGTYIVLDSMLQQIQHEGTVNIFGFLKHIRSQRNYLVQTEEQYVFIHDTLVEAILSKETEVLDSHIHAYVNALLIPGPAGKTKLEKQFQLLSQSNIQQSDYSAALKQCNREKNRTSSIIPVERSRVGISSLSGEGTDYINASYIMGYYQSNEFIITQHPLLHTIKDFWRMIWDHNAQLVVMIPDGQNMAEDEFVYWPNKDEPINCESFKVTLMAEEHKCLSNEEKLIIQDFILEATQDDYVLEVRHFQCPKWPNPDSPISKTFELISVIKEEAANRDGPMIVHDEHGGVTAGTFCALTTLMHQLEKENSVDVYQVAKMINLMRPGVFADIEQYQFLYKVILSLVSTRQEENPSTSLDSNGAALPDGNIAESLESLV

Structure (SMILES)	inhibition [1]	inhibition [2]	pIC50 [5]	other results
O=C(Cc1ccc(SC(F)(F)F)cc1)Nc1ccc(SC(F)(F)F)cc1	≥ 10%	inactive		
FC(F)(F)Sc1ccc(COc2ccc(SC(F)(F)F)cc2)cc1	≥ 10%	≥ 10%	7.00	fold change (FC) [3]: 2; fold change (FC) [4]: 2 to 3; concentration at 1 h [6]: 500 to 1000 ng/mL; IC50 [7]: Not Active; Activity (PC-12): Active; concentration at 1 h [8]: 100 to 300 ng/mL
O=C(Nc1ccc(SC(F)(F)F)cc1)c1ccc(SC(F)(F)F)cc1	≥ 10%	inactive		
FC(F)(F)Sc1ccc(CNc2ccc(SC(F)(F)F)cc2)cc1	≥ 10%	inactive		
FC(F)(F)Sc1ccc(NCc2ccccc2)cc1	≥ 10%	≥ 10%	5.30	pIC50 [7]: 6.00
O=C(Cc1ccc(S(=O)(=O)C(F)(F)F)cc1)Nc1ccc(S(=O)(=O)C(F)(F)F)cc1	≥ 10%	≥ 10%	< 5.00	IC50 [7]: Not Active
FC(F)(F)Sc1ccc(CN(Cc2ccc(SC(F)(F)F)cc2)Cc2ccc(SC(F)(F)F)cc2)cc1	≥ 10%	< 10%		
FC(F)(F)Sc1ccc(NCc2ccc(Cl)cc2)cc1	inactive			
O=C(Nc1ccc(S(=O)(=O)C(F)(F)F)cc1)c1ccc(S(=O)(=O)C(F)(F)F)cc1	inactive	inactive		
O=C(NCc1ccc(SC(F)(F)F)cc1)c1ccc(SC(F)(F)F)cc1	≥ 10%	≥ 10%	< 4.00	IC50 [7]: Not Active
FC(F)(F)Sc1ccc(OCc2ccncc2)cc1	< 10%	inactive		
O=S(=O)(c1ccc(COc2ccc(S(=O)(=O)C(F)(F)F)cc2)cc1)C(F)(F)F	inactive	inactive		pIC50 [9]: 5.46
O=S(=O)(c1ccc(OCc2ccc(SC(F)(F)F)cc2)cc1)C(F)(F)F	inactive	inactive		fold change (FC) [4]: 2 to 3
FC(F)(F)Sc1ccc(CNCc2ccccc2)cc1	inactive			
FC(F)(F)Sc1ccc(CNCc2ccc(SC(F)(F)F)cc2)cc1	≥ 10%	≥ 10%	7.00	pIC50 [7]: 6.15
O=C(Cc1ccc(SC(F)(F)F)cc1)NCc1ccc(SC(F)(F)F)cc1	≥ 10%	≥ 10%	6.10	IC50 [7]: Not Active
O=C(Cc1ccc(S(=O)(=O)C(F)(F)F)cc1)NCc1ccc(S(=O)(=O)C(F)(F)F)cc1	≥ 10%	inactive		
